From ChEMBL document CHEMBL1127492, “Novel potassium channel openers: synthesis and pharmacological evaluation of new N-(substituted-3-pyridyl)-N'-alkylthioureas and related compounds” (1994)
Active and inactive are the calls of the source. No cut-off for these calls is given here.

Key:
Format in all cases: functional
Rattus norvegicus [1] = test: Maximum percent fall in Systolic blood pressure (SBP) was measured in anesthetized normotensive rat for 30 mins after intravenous (iv) injection at 1 mg/kg dose
Outline: (§1)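 Male normotensive rats under anesthesia; compound given as iv bolus via tail vein. Blood pressure and heart rate recorded by pressure transducer coupled to polygraph. Systolic pressure followed for 30 min after injection; value is maximum percent fall in SBP, n = 4.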

Rattus norvegicus [2] = species: Rattus norvegicus; test: Negative logarithm of the concentration causing a 100% inhibition of spontaneous mechanical activity in rat portal vein is determined in vitro
Outline: (§2)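 Rat portal vein strips in buffer (pH 7.2) at 37 °C, gassed 5% CO2 in O2, under 0.5 g tension. Spontaneous contractions recorded isometrically by force-displacement transducer. Strips equilibrated 30 min, then compounds added cumulatively. Values are means of four independent experiments.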

Rattus norvegicus [3] = species: Rattus norvegicus; test: Negative logarithm of the concentration causing a 100% inhibition of spontaneous mechanical activity in rat portal vein is determined in vitro; No response; outline: as §2
Rattus norvegicus [4] = test: Maximum percent fall in Systolic blood pressure (SBP) was measured in anesthetized normotensive rat for 30 mins after intravenous (iv) injection at 0.3 mg/kg dose; outline: as §1
Rattus norvegicus [5] = test: Maximum percent fall in Systolic blood pressure (SBP) was measured in anesthetized normotensive rat for 30 mins after intravenous (iv) injection at 3 mg/kg dose; outline: as §1
Rattus norvegicus [6] = test: Maximum percent fall in Systolic blood pressure (SBP) was measured in anesthetized normotensive rat for 30 mins after intravenous (iv) injection at 0.1 mg/kg dose; outline: as §1
Rattus norvegicus [7] = test: Maximum percent fall in Systolic blood pressure (SBP) was measured in anesthetized normotensive rat for 30 mins after intravenous (iv) injection at 0.03 mg/kg dose; outline: as §1

SMILES	Decrease in SBP (Rattus norvegicus [1]) [%]	pEC100 (Rattus norvegicus [2])	pEC100 (Rattus norvegicus [3])	Decrease in SBP (Rattus norvegicus [4]) [%]	Decrease in SBP (Rattus norvegicus [5]) [%]	Decrease in SBP (Rattus norvegicus [6]) [%]	Decrease in SBP (Rattus norvegicus [7]) [%]
CC(/N=C(\S)Nc1ccc(C(N)=O)nc1)C(C)(C)C (stereo unspecified)	9	5	–	–	–	–	–
CC(C)(C)[C@H]1CC[C@@H](/N=C(\S)Nc2ccc(N)nc2)CC1	9	–	inactive	–	–	–	–
CC(/N=C(\S)Nc1ccc(O)nc1)C(C)(C)C (stereo unspecified)	7	4	–	–	–	–	–
N#CN=C(Nc1ccc(N)[n+]([O-])c1)N[C@@H]1C[C@H]2CC[C@@H]1C2	16	6	–	–	–	–	–
C[C@@H]1[C@H](NC(=S)Nc2ccc(N)nc2)CC2C[C@@H]1C2(C)C	16	5	–	–	–	–	–
CC1(C)CCCC[C@@H]1/N=C(\S)Nc1ccc(N)nc1	26	5.5	–	–	–	–	–
CNc1ccc(N/C(S)=N/C(C)C(C)(C)C)cn1 (stereo unspecified)	25	5	–	8	–	–	–
CC(C)(C)/N=C(\NC#N)Nc1ccc(N)nc1	28	6	–	15	–	–	–
CC(/N=C(\S)Nc1ccc(N)nc1)C(C)(C)C (stereo unspecified)	32	6	–	29	–	–	–
Nc1cncc(N/C(S)=N/C2CCCCC2)c1	7	5	–	–	23	–	–
CSc1ccc(N/C(S)=N/C(C)C(C)(C)C)cn1 (stereo unspecified)	–	5	–	10	–	–	–
CC(N/C(=N\C#N)Nc1ccncc1)C(C)(C)C (stereo unspecified) [PINACIDIL ANHYDROUS]	–	7	–	31	–	25	–
CC(/N=C(\NC#N)Nc1ccc(N)[n+]([O-])c1)C(C)(C)C (stereo unspecified)	22	5.5	–	16	–	–	–
CC(/N=C(\S)Nc1ccc(C#N)nc1)C(C)(C)C (stereo unspecified)	–	5.7	–	28	–	13	–
CC1(C)[C@@H]2CC[C@@]1(C)[C@H](NC(=S)Nc1ccc(N)nc1)C2	41	6.5	–	–	–	14	–
Nc1ccncc1/N=C(\S)NC1CCCCC1	22	5	–	–	27	–	–
CC1(C)[C@H]2CC[C@](C)(C2)[C@H]1NC(=S)Nc1ccc(N)nc1	29	5.5	–	–	39	–	–
C[C@]12CC[C@H](C[C@H]1NC(=S)Nc1ccc(N)nc1)C2	–	7	–	36	–	27	–
C[C@]12CC[C@H](C[C@@H]1NC(=NC#N)Nc1ccc(N)[n+]([O-])c1)C2	31	6	–	18	–	–	–
CCCC/N=C(\S)Nc1cnccc1N	–	3	–	–	13	–	–
C/N=C(\S)Nc1cnccc1N	–	–	inactive	–	15	–	–
COc1ccc(N/C(S)=N/C(C)C(C)(C)C)cn1 (stereo unspecified)	17	5	–	–	30	–	–
Nc1ccc(N/C(S)=N/C2CCCCC2)cn1	26	5	–	–	35	–	–
Nc1ccc(NC(=S)NC2C[C@H]3CC[C@@H]2C3)cn1 (single isomer, unassigned; 22g)	22	7	–	34	–	–	–

SMILES	Decrease in SBP (Rattus norvegicus [1]) [%]	pEC100 (Rattus norvegicus [2])	pEC100 (Rattus norvegicus [3])	Decrease in SBP (Rattus norvegicus [4]) [%]	Decrease in SBP (Rattus norvegicus [5]) [%]	Decrease in SBP (Rattus norvegicus [6]) [%]	Decrease in SBP (Rattus norvegicus [7]) [%]
CC(/N=C(\S)Nc1ccc(NCCN)nc1)C(C)(C)C (stereo unspecified)	3	–	inactive	–	–	–	–
Nc1ccc(NC(=S)NC2C[C@H]3CC[C@@H]2C3)cn1 (single isomer, unassigned; 22e)	–	7	–	41	–	19	–
Nc1ncccc1/N=C(\S)NC1CCCCC1	9	4	–	–	21	–	–
CC(/N=C(\NC#N)Nc1cc[n+]([O-])cc1)C(C)(C)C (stereo unspecified)	–	5	–	13	–	–	–
CC(C)(C)/N=C(\NC#N)Nc1ccc(N)[n+]([O-])c1	19	4.5	–	–	20	–	–
CC(/N=C(\S)Nc1ccc(Cl)nc1)C(C)(C)C (stereo unspecified)	41	5.7	–	27	–	–	–
Nc1ccc(N/C(S)=N/[C@H]2CC3C=CC2C3)cn1 (stereo partly specified)	–	7	–	32	–	24	–
CC(/N=C(\S)Nc1ccc(-n2ccnc2)nc1)C(C)(C)C (stereo unspecified)	–	3.7	–	–	11	–	–
CC(C)(C)C1CCCCC1/N=C(\S)Nc1ccc(N)nc1 (single isomer, unassigned)	12	5	–	–	–	–	–
CC1(C)CCC[C@H](/N=C(\S)Nc2ccc(N)nc2)C1	25	5	–	–	–	–	–
CC(C)C/N=C(\S)Nc1ccc(N)nc1	23	4.7	–	12	–	–	–
CCC(C)(C)/N=C(\S)Nc1ccc(N)nc1	31	5	–	15	–	–	–
Nc1ccc(N/C(S)=N/C2CC3CCC2CC3)cn1 (stereo unspecified)	–	7	–	43	–	26	–
N#CN/C(=N\C1CC2CCC1CC2)Nc1ccc(N)nc1 (stereo unspecified)	–	6	–	28	–	17	–
Cc1ccc(N/C(S)=N/C(C)C(C)(C)C)cn1 (stereo unspecified)	30	5.7	–	18	–	–	–
CC(/N=C(\S)Nc1ccc(NN)nc1)C(C)(C)C (stereo unspecified)	–	4	–	–	26	–	–
CC(/N=C(\NC#N)Nc1ccc(N)nc1)C(C)(C)C (stereo unspecified)	30	6	–	24	–	–	–
Nc1ccc(N/C(S)=N/C23CC4CC(CC(C4)C2)C3)cn1	24	6.5	–	–	–	–	–
CC(/N=C(/NC#N)Nc1cccnc1)C(C)(C)C (stereo unspecified)	–	7	–	–	–	37	26
N#CN/C(=N\[C@H]1C[C@H]2CC[C@@H]1C2)Nc1ccc(N)nc1	–	6.5	–	32	–	25	–
CC(/N=C(\S)Nc1ccc(N2CCCCC2)nc1)C(C)(C)C (stereo unspecified)	10	–	inactive	–	–	–	–
CC(/N=C(\S)Nc1ccc(Nc2ccccc2)nc1)C(C)(C)C (stereo unspecified)	5	–	inactive	–	–	–	–
N#CN/C(=N\C1CC2CCC1CC2)Nc1ccc(N)[n+]([O-])c1 (stereo unspecified)	20	5	–	12	–	–	–
C[C@]12CC[C@H](CC1/N=C(\NC#N)Nc1ccc(N)nc1)C2 (stereo partly specified)	–	7.5	–	33	–	26	–
